Here are results for three molecules from PMC10471475 (Parasites, Hosts and Diseases, 2023).

Where “and” joins values, the source holds several entries; their conditions need not be identical. Identical values can stand only once. Marks after values point to notes of the source that are not given here.

Data set [1] concerns P. berghei. The note with it: cited from earlier work.
Data set [2] concerns P. berghei (NK65 strain). Kind of data set: Peters' 4-day suppressive test by different administration routes. In kind it is in vivo, Plasmodium berghei. The method, boiled down:
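Peters' 4-day test: male ICR mice, iv inoculation of 1×10^5 P. berghei NK65-infected erythrocytes. First dose 2 h post-inoculation, then dosing on days 0–3. Routes and doses: po 0–80 mg/day in olive oil; iv 0–80 mg/day in ethanol/Cremophor EL/saline 10:10:80; sq 0–8 mg/day in the iv vehicle. Vehicle controls; 5 mice/group. Day-4 thin-film parasitemia, expressed as percent reduction; ED50/ED90 by sigmoidal dose-response fit.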

Data set [3] relates to malaria parasites in mice. To be noted: ointment, transdermal, cited from earlier work.
The test system of data set [4] is P. falciparum. To be noted: cited from earlier work.
In data set [5] the test system is P. berghei (NK65 strain). Kind of data set: Antimalarial activity following repeated oral dosing. In kind it is in vivo, Plasmodium berghei. To be noted: for Parasitemia day 1: before treatment (treatment days 2-4); for Parasitemia day 2: start of treatment.
For data set [6], the system named is mouse mammary tumor FM3A cells. The note with it: in vitro; cited from earlier work.
The nature of data set [7]: Pharmacokinetic analysis of N-89 in mice after single po or iv administration. It counts as in vivo, ICR mice. To be noted: for plasma concentration: detection limit 5 ng/ml. Summed up: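 Male ICR mice got a single dose of test compound: 75 mg/kg po in olive oil or 30 mg/kg iv in 10% ethanol/10% Cremophor EL/80% saline. Blood sampled 0.25–10 h, one sample per mouse, 5 mice per time. Plasma obtained by centrifugation 10 min, 945 g, 4°C, acetonitrile-extracted, then LC/MS/MS (detection limit 5 ng/ml). Cmax observed; AUC and MRT from the mean time course (n=5).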

Setting [8] is: po, olive oil, 4 days, parasitemia on day 4.
[9] abbreviates: 50 mg/kg po thrice daily days 2-4.
The mark [10] stands for this setting: 50 mg/kg po thrice daily for 3 days.
Setting [11] is: 75 mg/kg po 3 times daily days 2-4.
Where [12] appears, read: ICR, mouse, plasma, iv, 30 mg/kg.
The mark [13] stands for this setting: ICR, mouse, plasma, po, 75 mg/kg.

Turning to `CO[C@H]1O[C@@H]2O[C@@]3(C)CC[C@H]4[C@H](C)CC[C@@H]([C@H]1C)[C@@]24OO3` [artemether], in data set [1] (improved formulation, same experimental conditions, dose 60 mg/kg), the “effect of topical formulation on infected mice” value is reported as “efficient”.

The term ED50 denotes the dose at which the effect has come halfway, by size or by number of responders. Low readings indicate greater potency, high ones weaker potency. The term AUC(0-inf) denotes the area under the concentration-time curve extrapolated to infinity. A word on the AUC(0-t): it is exposure summed from dosing to a finite time, without extrapolation to infinity. The term MRT denotes the average time that molecules of a dose stay in the body. One may read the half-life as the time needed for the level to fall by half in the phase considered. A low value points to rapid decline. Broadly, the bioavailability is dose-corrected exposure relative to a reference, in per cent. A low value points to poor availability. As usually defined, the Cmax is the highest concentration seen after dosing. The Tmax is the time at which the peak concentration occurs. The molecule `C1CCCCCC2(CCCCC1)OOCCCOO2` [N-89, 1,2,6,7-tetraoxaspiro[7.11]nonadecane] yielded a median effective dose (ED50) in data set [2] (Plasmodium berghei, 96 h, sq, ethanol:Cremophor EL:saline 1:1:8, 4 days) of 2.5 ± 1.1 mg/kg. The same molecule came in with a 50% effective dose (ED50) in data set [2] (Plasmodium berghei, iv, 96 h, iv, ethanol:Cremophor EL:saline 1:1:8, 4 days) of 14.5 ± 1.9 mg/kg. The ED90 in data set [2] (iv, ethanol:Cremophor EL:saline 1:1:8, 4 days) was 21.0 ± 0.8 mg/kg. Also, in data set [2] (setting [8]), the ED50 was 20.5 ± 2.0 mg/kg and the ED90 worked out at 43.5 ± 1.5 mg/kg. In data set [2] (sq, ethanol:Cremophor EL:saline 1:1:8, 4 days), the ED90 was 3.8 ± 1.0 mg/kg. Further, the “day from which parasites disappeared post-treatment” value in data set [3] (60 mg/kg twice daily for 4 days at 0.2% parasitemia) is 7 days. The “recurrence and dermal irritation” value in data set [3] (60 mg/kg twice daily for 4 days) is given as “without parasite recurrence or dermal irritation”. Also, in data set [4], the “EC50 value of P. falciparum in vitro” value is 6.8 ng/mL. In addition, in data set [5] (50 mg/kg po group), the “Parasitemia day 1” value is reported as 0.10±0.04%. Besides, in data set [5] (setting [9]), the “Parasitemia day 3” value is given as 0.11±0.06%, the “Parasitemia day 4” value is reported as 0.01±0.01%, the “Parasitemia day 5” value is given as 0.002±0.004^c % and the “Parasitemia day 6” value is 0.00^b %. Also, in data set [5] (setting [9]), the “parasitemia of the one mouse not yet cured on day 5” value was determined as 0.01% and the “Parasitemia day 2” value came out at 0.51±0.14%. In addition, in data set [5] (setting [10]), the cure effect result is “complete cure effect” and the “day on which parasites were eliminated / all mice cured, no recurrence to day 30” value was 6 days. In data set [5] (setting [11]), the “Parasitemia day 3” value amounted to 0.26±0.05%, the “Parasitemia day 4” value was 0.01±0.01^a %, the “Parasitemia day 5” value is 0.00^b % and the “Parasitemia day 6” value was determined as 0.00%. In addition, in data set [5] (setting [11]), the “parasitemia of the 4 mice not yet cured on day 4” value was “below 0.015%” and the “Parasitemia day 2” value worked out at 0.70±0.19%. Moreover, the “day on which parasites were eliminated / all mice cured, no recurrence to day 30” value in data set [5] (75 mg/kg po 3 times daily for 3 days) is 5 days and 4 to 5 days. Also, the “Parasitemia day 1” value in data set [5] (75 mg/kg po group) is given as 0.09±0.07%. For the same molecule, the “toxicity against P. falciparum relative to FM3A cells (selective toxicity)” value in data set [6] is 350 fold. Moreover, in data set [7] (setting [12]), the total exposure AUC(0-inf) worked out at 13600 ng·h/mL, the AUC(0-t) was determined as 13600 ng·h/mL, the MRT came to 14.4 min and the Vd amounted to 0.53 L/kg. In data set [7] (setting [12]), the clearance is 36.8 mL/min/kg, the concentration at 0.25 h came to 18.3 µg/mL and the half-life was 90 min. The same molecule showed a bioavailability in data set [7] (ICR, mouse, plasma, oral, 75 mg/kg) of 7.01%. For the same molecule, in data set [7] (setting [13]), the area under the curve AUC(0-inf) turned out to be 2380 ng·h/mL, the AUC(0-t) came to 2370 ng·h/mL, the Cmax is 1.59 µg/mL and the MRT worked out at 107 min. In data set [7] (setting [13]), the Tmax is 45 min, the concentration at 8 h was 0.0081 µg/mL and the half-life was 58.2 min. In addition, the plasma concentration result in data set [7] (mice, 30 mg/kg iv, at 5 h) was “could not be detected”. In data set [7] (mice, 75 mg/kg po, at 10 h), the plasma concentration result is given as “could not be detected”. In data set [7] (mice, single dose 75 mg/kg po (Table 1)), this molecule displayed a Cmax of 1590 µg/mL.

As to `C[C@H]1[C@@H](OCc2ccc(C(=O)O)cc2)O[C@@H]2O[C@@]3(C)CC[C@H]4[C@H](C)CC[C@@H]1[C@@]24OO3` [artelinic acid], the “effect of topical gel on infected mice” value in data set [1] (gel applied topically twice/day x 3 days post-infection, dose 270 mg/kg) is reported as “prevented the death”.
